A value given as a limit tells only on which side of the number the result lay.

Usually Ki stands for a measure of affinity in units of concentration, obtained from inhibition or displacement. As usually defined, the half-life is the time needed for the level to fall by half in the phase considered. What is called bioavailability is dose-corrected exposure relative to a reference, in per cent. A lower bioavailability goes with poor availability.

Data set [1] deals with T1, Corticotropin-releasing factor receptor 1 (Homo sapiens, UniProt P34998).
T1 sequence (P34998 whole entry): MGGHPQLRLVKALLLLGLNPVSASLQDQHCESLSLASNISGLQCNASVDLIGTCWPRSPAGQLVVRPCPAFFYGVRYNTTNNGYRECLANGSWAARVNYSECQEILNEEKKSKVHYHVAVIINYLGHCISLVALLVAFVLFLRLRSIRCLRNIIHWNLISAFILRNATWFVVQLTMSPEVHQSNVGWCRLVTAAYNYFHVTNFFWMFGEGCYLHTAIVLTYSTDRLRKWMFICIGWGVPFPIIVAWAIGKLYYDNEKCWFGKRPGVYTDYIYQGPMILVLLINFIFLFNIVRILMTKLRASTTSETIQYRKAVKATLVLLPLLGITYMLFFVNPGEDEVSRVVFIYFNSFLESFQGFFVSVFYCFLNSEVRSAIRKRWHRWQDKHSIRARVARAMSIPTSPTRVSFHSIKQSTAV
The experiment in a line: Antagonist activity at human recombinant CRF1 receptor expressed in CHO cells assessed as inhibition of CRF-induced cAMP production. The class given is functional, cell-based. Summed up:
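CHO cells stably expressing recombinant human CRF-1, grown in DMEM:F12 with 10% FBS, 1% Glutamax and Geneticin at 37 °C, 5% CO2 to 70% confluence. hCRF (10 nM final) added with compound to 10,000 cells/well in PBS with IBMX. cAMP read by enzyme-fragment complementation kit. 0.5-log serial dilutions, repeated tests, 4-parameter logistic IC50. Ki by Cheng–Prusoff from agonist EC50 measured the same day.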
For orientation: Cyclic AMP is a second messenger, typically raised through Gs and lowered through Gi signalling.

Data set [2] relates to Liver microsomes. Kind of data set: Intrinsic clearance in human liver microsomes assessed per mg of protein. The class given is ADME, Microsome. On the technique in general: Liver microsomes are a subcellular fraction often used to study metabolism.
Data set [3] relates to Liver microsomes. The experiment in a line: Intrinsic clearance in rat liver microsomes assessed per mg of protein. The class given is ADME, Microsome.
A short description of data set [4]: Chemical stability of the compound. The class given is physicochemical.
Data set [5] in a line: Chemical stability at pH 1.2 assessed as compound remaining at 50 degC after 14 days. The class given is physicochemical. Particulars: buffer, read-out: Stability.
Data set [6] in a line: Clearance in rat at 0.1 mg/kg, iv and 5 mg/kg, po. Particulars: in vivo. The class given is ADME, organism-based.
Data set [7] in a line: Volume of distribution in rat at 0.1 mg/kg, iv and 5 mg/kg, po. The class given is ADME, organism-based. Particulars: in vivo.
Data set [8] is described as follows: Half life in rat at 0.1 mg/kg, iv and 5 mg/kg, po. The class given is ADME, organism-based. Particulars: in vivo.
Data set [9] in a line: Bioavailability in rat at 0.1 mg/kg, iv and 5 mg/kg, po. The class given is ADME, organism-based. Particulars: in vivo.

As to `CCCN(CCO)c1nc(C)nc2c1c(C)nn2-c1ccc(OC)cc1C`, the Ki in data set [1] was 129 nM. Also, the clearance in data set [2] amounted to 80 µL/min/mg; in data set [3], 117 µL/min/mg.
With `CCCN(CCOC)c1nc(C)nc2c1c(C)nn2-c1ccc(C#N)cc1C#N`, in data set [1], the Ki stood at 632 nM. Moreover, the clearance worked out at 151 µL/min/mg in data set [2] and 166 µL/min/mg in data set [3].
Taken in the same sequence, the figures for `COCCN(CCOC)c1nc(C)nc2c1c(C)nn2-c1ccc(OC)cc1C` were 193 nM, 66 µL/min/mg and 47 µL/min/mg.
With `CCCNCc1nc(Nc2nc(C)nc3c2c(C)nn3-c2ccc(OC)cc2C)no1`, the inhibition constant Ki in data set [1] amounted to 124 nM. The results for the clearance in [2] and in data set [3] were 29 µL/min/mg and 58 µL/min/mg, respectively.
Take `CCC[C@H](CO)Nc1nc(C)nc2c1c(C)nn2-c1ccc(OC)cc1C`: in data set [1], the Ki came out at 76 nM. The clearance in data set [2] amounted to 23 µL/min/mg; in data set [3], 41 µL/min/mg.
On the same counts, the results for `CC[C@H](COC)Nc1nc(C)nc2c1c(C)nn2-c1ccc(OC)cc1C` are 210 nM, 37 µL/min/mg and 53 µL/min/mg.
For `CC[C@@H](COC)Nc1nc(C)nc2c1c(C)nn2-c1ccc(OC)cc1C`, the Ki in data set [1] amounted to 135 nM. The values for the clearance in [2] and in [3] were 52 µL/min/mg and 105 µL/min/mg, respectively.
Take `CCCN(CCOC)c1nc(C)nc2c1c(C)nn2-c1ccc(OC)nc1C`: the Ki in [1] came to 43 nM. For the same compound, the clearance in data set [2] is 117 µL/min/mg; in [3] it was 163 µL/min/mg.
`CCCN(CCOC)c1nc(C)nc2c1c(C)nn2-c1ccc(C(N)=O)nc1C`: the Ki in [1] worked out at 577 nM. In addition, the clearance in data set [2] came out at 38 µL/min/mg; in data set [3], 13 µL/min/mg.
On the same counts, the results for `CCCN(CCOC)c1nc(C)nc2c1c(C)nn2-c1ccc(C#N)cc1C` are 101 nM, 147 µL/min/mg and under 11 µL/min/mg.
On the same counts, the results for `CCCN(CCOC)c1nc(C)nc2c1c(C)nn2-c1ccc(OC)cc1C` are 13 nM, 172 µL/min/mg and 23 µL/min/mg.
Take `CCN(CCOC)c1nc(C)nc2c1c(C)nn2-c1ccc(OC)cc1C`: the Ki in [1] was found to be 117 nM. The clearance is 117 µL/min/mg in data set [2] and 104 µL/min/mg in data set [3].
Turning to `CCCNCc1cncn1Nc1nc(C)nc2c1c(C)nn2-c1ccc(OC)cc1C`, the Ki in data set [1] stood at 2500 nM. Moreover, the clearance in data set [2] was 196 µL/min/mg; in data set [3], 85 µL/min/mg.
On the same counts, the results for `CCCN(CCOC)c1nc(C)nc2c1c(C)nn2-c1cnc(N(C)C)cc1C` are 183 nM, 160 µL/min/mg and 206 µL/min/mg.
Consider `CCC(CC)Nc1nc(C)nc2c1c(C)nn2-c1ccc(OC)cc1C`, for which, in [1], the inhibitory constant (Ki) came to 42 nM. For the same compound, the values for the clearance in data set [2] and in data set [3] were 64 µL/min/mg and 72 µL/min/mg, respectively.
For `CCCN(CCOC)c1nc(C)nc2c1c(C)nn2-c1ccc(OC)cc1OC`, the Ki in [1] was 74 nM. In addition, the results for the clearance in [2] and in [3] were 86 µL/min/mg and 90 µL/min/mg, respectively.
Consider `CC[C@H](CO)Nc1nc(C)nc2c1c(C)nn2-c1ccc(OC)cc1C`, for which the Ki in [1] is 1130 nM. The clearance was under 7 µL/min/mg in data set [2] and 23 µL/min/mg in data set [3].
Take `CCC(CC)Nc1nc(C)nc2c1cnn2-c1ccc(OC)cc1C`: the Ki in data set [1] was 85 nM. Besides, the clearance was determined as 15 µL/min/mg in data set [2] and 246 µL/min/mg in data set [3].
For `CCCNCc1noc(Nc2nc(C)nc3c2c(C)nn3-c2ccc(OC)cc2C)n1`, the Ki in data set [1] worked out at 84 nM. For the same compound, the clearance in data set [2] was found to be 51 µL/min/mg; in [3], 66 µL/min/mg.
For `COc1ccc(-n2ncc3c(NC(C4CC4)C4CC4)nc(C)nc32)c(C)c1`, the Ki in [1] stood at 32 nM. The figures for the clearance in [2], in [3] and in data set [6] were under 11 µL/min/mg, 25 µL/min/mg and 27 mL/min/kg, respectively. In addition, the Stability result in data set [4] is given as “Stable”. Moreover, the remaining at 336 h in [5] amounted to 51%. The compound further displayed a Vd in data set [7] of 7 L/kg. The half-life in data set [8] is 1.9 h. Moreover, the bioavailability in data set [9] was 43%.
For `CCCN(CCOC)c1nc(C)nc2c1c(C)nn2-c1ccc(OC)nc1OC`, the Ki in data set [1] was 17 nM. Moreover, the figures for the clearance in [2] and in data set [3] were 218 µL/min/mg and 159 µL/min/mg, respectively.
For `COc1ccc(-n2nc(C)c3c(NC(C4CC4)C4CC4)nc(C)nc32)c(C)c1`, the Ki in data set [1] is 35 nM. The clearance is under 12 µL/min/mg in [2] and 24 µL/min/mg in data set [3].
On the same counts, the results for `CC[C@@H](CO)Nc1nc(C)nc2c1c(C)nn2-c1ccc(OC)cc1C` are 620 nM, under 7 µL/min/mg and 27 µL/min/mg.
Taken in the same sequence, the figures for `CCCNCc1nccn1Nc1nc(C)nc2c1c(C)nn2-c1ccc(OC)cc1C` were 400 nM, 96 µL/min/mg and 67 µL/min/mg.
In the case of `CCCCN(CC)c1nc(C)nc2c1c(C)nn2-c1c(C)cc(C)cc1C`, in data set [1], the Ki was determined as 9 nM. In data set [2], this compound returned a clearance of over 320 µL/min/mg.
For the compound `CCCNCc1nnc(Nc2nc(C)nc3c2c(C)nn3-c2ccc(OC)cc2C)o1`, the Ki in data set [1] is 996 nM. In addition, the results for the clearance in data set [2] and in [3] were 34 µL/min/mg and 40 µL/min/mg, respectively.
As for `CCC[C@@H](CO)Nc1nc(C)nc2c1c(C)nn2-c1ccc(OC)cc1C`, the Ki in [1] was 574 nM. Besides, the clearance in data set [2] worked out at 10 µL/min/mg; in data set [3], 36 µL/min/mg.
For the compound `CCCN(CCOC)c1nc(C)nc2c1cnn2-c1ccc(OC)cc1C`, in data set [1], the Ki stood at 132 nM. Besides, the clearance in [2] came to 16 µL/min/mg; in data set [3], 387 µL/min/mg.
`CCCN(CCOC)c1nc(C)nc2c1c(C)nn2-c1ccc(C(N)=O)cc1C`: the Ki in data set [1] came to 275 nM. Also, the clearance in data set [2] came to 17 µL/min/mg; in [3], 22 µL/min/mg.
Take `CCCN(CC(=O)N(C)C)c1nc(C)nc2c1c(C)nn2-c1ccc(OC)cc1C`: the Ki in data set [1] was found to be 1410 nM. Moreover, the figures for the clearance in [2] and in data set [3] were 18 µL/min/mg and 22 µL/min/mg, respectively.

The values above are taken from ChEMBL document CHEMBL1156069, “Optimising metabolic stability in lipophilic chemical space: the identification of a metabolically stable pyrazolopyrimidine CRF-1 receptor antagonist” (Bioorg Med Chem Lett, 2009).
